Values belong to the molecule of their own block, whether it stands above or below them. Activity calls are given as the source filed them. No cut-off for these calls is given here.
Experiments:
[1] = test system: NCTC-2544; experiment: Antiinflammatory activity in human NCTC-2544 cells assessed as reduction of IFN-gamma/histamine-induced-induced iNOS expression at 10 to 20 uM after 48 hrs by Western blot analysis; type: functional, cell-based
How it was run: (§1)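 NCTC 2544 keratinocytes kept at 37 °C in 95% air/5% CO2, medium with 10% foetal calf serum plus penicillin/streptomycin, plated 1.5 × 10⁶ per dish 24 h beforehand. Stimulated with 200 U/ml IFN-γ and 10^-4 M histamine while exposed to compound; after 48 h, lysates (50 µg protein) run in Western blots against NF-κB p50 (nuclear activated form) or iNOS, signal normalized to α-tubulin. Each experiment at least three times in triplicate, mean ± SEM.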

[2] = test system: NCTC-2544; experiment: Antiinflammatory activity in human NCTC-2544 cells assessed as reduction of IFN-gamma/histamine-induced-induced iNOS expression at 20 uM after 48 hrs by Western blot analysis relative to control level; type: functional, cell-based; how it was run: as §1
[3] = target: Aldo-keto reductase family 1 member B1 (Bos taurus, UniProt P16116); experiment: Inhibition of bovine aldose reductase assessed as oxidation of NADPH
How it was run: (§2)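 AR purified from bovine lens (specific activity 1.2 U/mg), 5 mU per assay. Mixture of 0.25 M sodium phosphate pH 6.8, 4.67 mM D,L-glyceraldehyde, 0.11 mM NADPH, 0.38 M ammonium sulphate, 0.5 mM EDTA, 1% DMSO final. NADPH oxidation followed as absorbance decrease at 340 nm, 37 °C. IC50 by nonlinear fit to one-site competition log dose–inhibition curve.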

[4] = target: T1, Nuclear factor NF-kappa-B complex (Homo sapiens) (UniProt Q00653+P19838+Q04206); experiment: Inhibition of IFN-gamma/histamine-induced NF-kappaB activation in human NCTC-2544 cells assessed as inhibition of nuclear translocation at 10 to 20 uM after 48 hrs by Western blot analysis; type: cell-based; how it was run: as §1
T1 sequence (P19838 whole entry, looked up): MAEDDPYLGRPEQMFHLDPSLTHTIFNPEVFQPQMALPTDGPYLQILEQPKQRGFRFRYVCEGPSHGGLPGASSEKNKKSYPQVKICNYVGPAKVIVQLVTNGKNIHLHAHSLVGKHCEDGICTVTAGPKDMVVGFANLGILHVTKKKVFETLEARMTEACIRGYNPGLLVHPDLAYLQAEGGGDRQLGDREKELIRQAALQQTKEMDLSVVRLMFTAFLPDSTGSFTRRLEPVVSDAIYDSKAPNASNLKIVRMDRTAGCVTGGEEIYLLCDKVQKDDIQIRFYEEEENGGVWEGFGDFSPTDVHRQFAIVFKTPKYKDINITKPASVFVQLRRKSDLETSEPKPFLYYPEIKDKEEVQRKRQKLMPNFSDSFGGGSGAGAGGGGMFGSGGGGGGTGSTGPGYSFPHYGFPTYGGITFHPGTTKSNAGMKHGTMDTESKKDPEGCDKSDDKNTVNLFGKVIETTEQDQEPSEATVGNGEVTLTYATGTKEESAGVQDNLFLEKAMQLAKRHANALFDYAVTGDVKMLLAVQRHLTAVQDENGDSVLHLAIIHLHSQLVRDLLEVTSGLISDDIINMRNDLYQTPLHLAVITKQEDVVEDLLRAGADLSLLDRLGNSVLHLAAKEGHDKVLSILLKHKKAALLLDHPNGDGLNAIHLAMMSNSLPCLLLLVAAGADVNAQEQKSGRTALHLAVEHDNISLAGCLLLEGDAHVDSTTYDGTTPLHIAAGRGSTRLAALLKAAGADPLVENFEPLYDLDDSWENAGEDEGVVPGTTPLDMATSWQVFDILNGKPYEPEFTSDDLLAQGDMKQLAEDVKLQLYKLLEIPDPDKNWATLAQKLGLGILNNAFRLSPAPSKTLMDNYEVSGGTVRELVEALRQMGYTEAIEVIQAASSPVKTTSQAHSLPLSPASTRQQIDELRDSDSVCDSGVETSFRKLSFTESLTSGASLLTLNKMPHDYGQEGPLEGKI
T1 sequence (Q00653 whole entry, looked up): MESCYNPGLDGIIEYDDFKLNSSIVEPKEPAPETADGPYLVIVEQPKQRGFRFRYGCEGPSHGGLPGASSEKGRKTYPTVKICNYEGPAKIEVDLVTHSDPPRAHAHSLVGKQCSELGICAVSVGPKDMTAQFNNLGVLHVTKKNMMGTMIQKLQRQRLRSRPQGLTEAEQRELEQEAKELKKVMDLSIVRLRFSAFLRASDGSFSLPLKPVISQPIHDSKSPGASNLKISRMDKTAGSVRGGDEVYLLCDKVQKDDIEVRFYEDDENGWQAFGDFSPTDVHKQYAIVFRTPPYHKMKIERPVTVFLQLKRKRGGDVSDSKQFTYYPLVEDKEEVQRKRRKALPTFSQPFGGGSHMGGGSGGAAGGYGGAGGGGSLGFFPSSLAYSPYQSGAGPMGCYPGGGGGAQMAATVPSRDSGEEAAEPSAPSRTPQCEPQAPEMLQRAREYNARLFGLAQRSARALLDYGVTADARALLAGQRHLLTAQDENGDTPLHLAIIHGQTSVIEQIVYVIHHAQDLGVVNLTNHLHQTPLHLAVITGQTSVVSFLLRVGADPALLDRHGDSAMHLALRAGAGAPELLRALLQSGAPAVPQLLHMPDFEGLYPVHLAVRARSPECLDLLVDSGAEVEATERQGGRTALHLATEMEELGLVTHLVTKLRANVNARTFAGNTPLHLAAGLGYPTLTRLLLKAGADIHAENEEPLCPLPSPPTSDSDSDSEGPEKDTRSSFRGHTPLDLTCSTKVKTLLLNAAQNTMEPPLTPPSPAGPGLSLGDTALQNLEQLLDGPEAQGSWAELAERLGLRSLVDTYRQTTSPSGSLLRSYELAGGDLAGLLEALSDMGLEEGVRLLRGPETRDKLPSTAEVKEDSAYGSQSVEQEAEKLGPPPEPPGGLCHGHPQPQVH
T1 sequence (Q04206 whole entry, looked up): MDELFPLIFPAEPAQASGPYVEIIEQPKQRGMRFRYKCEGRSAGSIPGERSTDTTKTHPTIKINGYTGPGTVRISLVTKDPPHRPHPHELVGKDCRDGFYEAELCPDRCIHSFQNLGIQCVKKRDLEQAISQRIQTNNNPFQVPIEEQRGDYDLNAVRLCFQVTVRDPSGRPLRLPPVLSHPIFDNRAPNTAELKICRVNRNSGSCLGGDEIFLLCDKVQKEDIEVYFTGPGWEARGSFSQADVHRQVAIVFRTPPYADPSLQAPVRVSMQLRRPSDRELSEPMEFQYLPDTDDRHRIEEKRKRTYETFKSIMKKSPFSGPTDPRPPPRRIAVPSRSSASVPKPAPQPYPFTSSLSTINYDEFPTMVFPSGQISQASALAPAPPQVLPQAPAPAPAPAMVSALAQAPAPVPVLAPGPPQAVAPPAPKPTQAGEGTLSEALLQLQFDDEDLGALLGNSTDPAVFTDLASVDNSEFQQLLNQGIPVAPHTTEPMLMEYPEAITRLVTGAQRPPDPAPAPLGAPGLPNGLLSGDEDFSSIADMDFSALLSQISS

[5] = target: T1, Nuclear factor NF-kappa-B complex (Homo sapiens); experiment: Inhibition of IFN-gamma/histamine-induced NF-kappaB activation in human NCTC-2544 cells assessed as inhibition of nuclear translocation at 10 uM after 48 hrs by Western blot analysis relative to sorbinil; type: cell-based; how it was run: as §1
[6] = target: Aldo-keto reductase family 1 member B1 (Bos taurus) (UniProt P16116); experiment: Inhibition of bovine aldose reductase assessed as oxidation of NADPH at 50 uM; how it was run: as §2

- IC50 [3]: 9.2 µM
- NF-kappaB nuclear translocation inhibition (active/not active) [4]: inactive
SMILES: COc1ccc(/C=C2\SC(=S)NC2=O)cc1OCC(N)=O
- inhibition [1]: Active
- inhibition [2]: Active

- IC50 [3]: 33.9 µM
SMILES: COc1cc(/C=C2\SC(=O)NC2=O)ccc1OCC(N)=O

- IC50 [3]: 0.13 µM
SMILES: NC(=O)COc1ccc(/C=C2\SC(=S)N(CC(=O)O)C2=O)cc1

- inhibition [5]: Active
- IC50 [3]: 0.13 µM
- NF-kappaB nuclear translocation inhibition (active/not active) [4]: Active
SMILES: COc1ccc(/C=C2\SC(=S)N(CC(=O)O)C2=O)cc1OCC(N)=O
- inhibition [1]: Active
- inhibition [2]: Active

- IC50 [3]: 11.6 µM
SMILES: COc1cc(/C=C2\SC(=S)NC2=O)ccc1OCC(N)=O

- IC50 [3]: 0.56 µM
SMILES: NC(=O)COc1ccc(/C=C2\SC(=O)N(CC(=O)O)C2=O)cc1

- inhibition [5]: Active
- IC50 [3]: 0.11 µM
- NF-kappaB nuclear translocation inhibition (active/not active) [4]: Active
SMILES: COc1cc(/C=C2\SC(=S)N(CC(=O)O)C2=O)ccc1OCC(N)=O
- inhibition [1]: Active

- IC50 [3]: 0.52 µM
SMILES: COc1ccc(/C=C2\SC(=O)N(CC(=O)O)C2=O)cc1OCC(N)=O

- inhibition [5]: Active
- IC50 [3]: 0.13 µM
- NF-kappaB nuclear translocation inhibition (active/not active) [4]: Active
SMILES: NC(=O)COc1cccc(/C=C2\SC(=S)N(CC(=O)O)C2=O)c1
- inhibition [1]: inactive

- IC50 [3]: 0.5 µM
SMILES: COc1cc(/C=C2\SC(=O)N(CC(=O)O)C2=O)ccc1OCC(N)=O

- inhibition [6]: 34%
SMILES: NC(=O)COc1ccc(/C=C2\SC(=S)NC2=O)cc1

- inhibition [5]: Active
SMILES: O=C1NC(=O)[C@@]2(CCOc3ccc(F)cc32)N1

- IC50 [3]: 1.01 µM
SMILES: NC(=O)COc1cccc(/C=C2\SC(=O)N(CC(=O)O)C2=O)c1

- IC50 [3]: 8.65 µM
- NF-kappaB nuclear translocation inhibition (active/not active) [4]: inactive
SMILES: NC(=O)COc1cccc(/C=C2\SC(=S)NC2=O)c1
- inhibition [1]: Active
- inhibition [2]: Active

- IC50 [3]: 22.6 µM
SMILES: COc1ccc(/C=C2\SC(=O)NC2=O)cc1OCC(N)=O

- inhibition [6]: 40%
SMILES: NC(=O)COc1ccc(/C=C2\SC(=O)NC2=O)cc1

- IC50 [3]: 21.5 µM
SMILES: NC(=O)COc1cccc(/C=C2\SC(=O)NC2=O)c1

Reference: ChEMBL document CHEMBL3259620, “Structure-activity relationships and molecular modelling of new 5-arylidene-4-thiazolidinone derivatives as aldose reductase inhibitors and potential anti-inflammatory agents” (Eur J Med Chem, 2014)
